Assays:
[1] = Lipophilicity, log D of the compound; assay type: physicochemical; details: chromatographic hydrophobicity index (CHI) method
How it was run: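 Lipophilicity was measured by a chromatographic method.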

[2] = Intrinsic clearance in rat microsomes; assay type: ADME, Microsome
[3] = Intrinsic clearance in human microsomes; assay type: ADME, Microsome
[4] = organism: Rattus norvegicus; assay: Liver blood flow in rat; assay type: ADME, organism-based
[5] = Ratio of drug level in brain to blood in rat; assay type: ADME, tissue-based; details: read-out: BBR
[6] = Oral bioavailability in rat; assay type: ADME, organism-based; details: in vivo

SMILES	logD [1]	CL [2] [mL/min/g]	CL [3] [mL/min/g]	QH [4] [%]	Kp [5]	bioavailability [6] [%]
O=C(CN(CC1CC1)C(=O)c1ccc(-c2ccccn2)cc1)Nc1cc(F)cc(F)c1	3.1	5	< 0.5	–	–	–
O=C(CN(C(=O)c1ccc(-c2ccccn2)cc1)C1CCCC1)Nc1cc(F)cc(F)c1	3.4	3.7	1.9	–	–	–
CC(C)N(CC(=O)Nc1cc(F)cc(F)c1)C(=O)c1ccc(-c2ccccn2)cc1	3	1.8	< 0.5	–	–	–
O=C(CN(C(=O)c1ccc(-c2ccccn2)cc1)C1CCOCC1)Nc1cc(F)cc(F)c1	2.5	0.6	< 0.5	75	0.2	25
CCC(C)N(CC(=O)Nc1cc(F)cc(F)c1)C(=O)c1ccc(-c2ccccn2)cc1 (configuration not stated)	3.3	3.8	4.3	–	–	–
O=C(CN(CC1CCC1)C(=O)c1ccc(-c2ccccn2)cc1)Nc1cc(F)cc(F)c1	3.5	4.8	2	–	–	–
COCC(C)N(CC(=O)Nc1cc(F)cc(F)c1)C(=O)c1ccc(-c2ccccn2)cc1 (configuration not stated)	3	4.2	5.8	–	–	–
COCCN(CC(=O)Nc1cc(F)cc(F)c1)C(=O)c1ccc(-c2ccccn2)cc1	–	3	1.5	–	–	–
CCC(COC)N(CC(=O)Nc1cc(F)cc(F)c1)C(=O)c1ccc(-c2ccccn2)cc1 (configuration not stated)	3.3	6.7	9.6	–	–	–
O=C(CN(C(=O)c1ccc(-c2ccccn2)cc1)C1CCOC1)Nc1cc(F)cc(F)c1 (configuration not stated)	2.5	3.2	3.9	–	–	–
COc1ccc(C(=O)N(CC(=O)Nc2cc(F)cc(F)c2)C2CCCCC2)cc1	3.7	–	–	–	–	–
CN1CCC(C(=O)N(CC(=O)Nc2cc(F)cc(F)c2)C2CCCCC2)CC1	1.8	–	–	–	–	–
O=C(CN(C(=O)C1CCOCC1)C1CCCCC1)Nc1cc(F)cc(F)c1	3	–	–	–	–	–
O=C(CN(C(=O)c1cccnc1)C1CCCCC1)Nc1cc(F)cc(F)c1	2.7	–	–	–	–	–
Cn1ccc(C(=O)N(CC(=O)Nc2cc(F)cc(F)c2)C2CCCCC2)n1	3	–	–	–	–	–
CN(C)CCOc1ccc(C(=O)N(CC(=O)Nc2cc(F)cc(F)c2)C2CCCCC2)cc1	2.4	–	–	–	–	–
O=C(CN(C(=O)c1ccc(-n2ccnc2)cc1)C1CCCCC1)Nc1cc(F)cc(F)c1	2.7	1.2	6.1	–	–	–
O=C(CN(C(=O)c1ccc(N2CCCC2)nc1)C1CCCCC1)Nc1cc(F)cc(F)c1	3.6	–	–	–	–	–
O=C(CN(C(=O)c1ccc(N2CCCC2)cc1)C1CCCCC1)Nc1cc(F)cc(F)c1	4.5	–	–	–	–	–
O=C(CN(C(=O)c1ccc(-c2ccccn2)cc1)C1CCCCC1)Nc1cc(F)cc(F)c1	3.7	15.4	5.2	–	–	–
COc1ccc(C(=O)N(Cc2[nH]ncc2-c2ccccc2)C2CCCCC2)cc1	3.1	–	–	–	–	–
COc1ccc(C(=O)N(Cc2c(C)noc2-c2ccccc2)C2CCCCC2)cc1	4.1	–	–	–	–	–
COc1ccc(C(=O)N(Cc2csc(-c3ccccc3)n2)C2CCCCC2)cc1	4.6	–	–	–	–	–
COc1ccc(C(=O)N(Cc2c[nH]c(-c3ccccc3)n2)C2CCCCC2)cc1	2.9	–	–	–	–	–
COc1ccc(C(=O)N(Cc2cn(-c3ccccc3)nn2)C2CCCCC2)cc1	3.5	–	–	–	–	–
COc1ccc(C(=O)N(Cc2ccc(-c3ccc(Cl)cc3)o2)C2CCCCC2)cc1	5	–	–	–	–	–
COc1ccc(C(=O)N(Cc2cc(-c3ccccc3)on2)C2CCCCC2)cc1	4.2	–	–	–	–	–
CC(C)CN(CC(=O)Nc1cc(F)cc(F)c1)C(=O)c1ccc(-c2ccccn2)cc1	3.3	4.9	1.3	–	–	–
O=C(CN(C(=O)c1ccc(-c2ccccn2)cc1)C1CCCOC1)Nc1cc(F)cc(F)c1 (racemic)	2.7	2	2.9	75	0.2	15
